In ChEMBL document CHEMBL1124025, “(Acyloxy)alkyl carbamates as novel bioreversible prodrugs for amines: increased permeation through biological membranes” (J Med Chem, 1988):

Columns and labels:
Rattus norvegicus = species: Rattus norvegicus; assay: Percent diffusion through fuzzy rat skin after 48 h of incubation; format: ADME; settings: in vitro
Outline: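 Whole ventral and dorsal skin from 8-week fuzzy rats (about 250 g) mounted in diffusion cells. Receptor was pH 7.0 phosphate-buffered 0.15 M NaCl with 22 ppm gentamicin. Ethanolic test solution spread on the skin surface. Cells occluded at 32 °C, stirred at 150 rpm, and 0.2 mL sampled with buffer replacement over 48 h. HPLC/UV quantitation; run in triplicate.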

[1] = Hydrolysis half-life at 37 degree C in phosphate buffer at pH 7.4; format: ADME
Outline: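 Done as for the plasma runs but in pH 7.4 Sorensen's buffer at 37 °C. 0.1–0.2 mg prodrug added from a small DMSO drop, sampled at time points, and analysed by direct-injection HPLC for prodrug loss and/or parent amine formation. External-standard quantitation.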

[2] = Hydrolysis half-life at 37 degree C in rat plasma; format: ADME
Outline: (§1)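 0.1–0.2 mg prodrug in a small drop of DMSO, mixed with 1 mL plasma held at 37 °C in a thermostated water bath. Samples drawn at intervals and injected directly onto HPLC to follow loss of prodrug and/or appearance of the parent amine; concentrations by external standard from peak areas. Half-life derived from the time course.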

[3] = Hydrolysis half-life at 37 degree C in dog plasma; format: ADME, Canis lupus familiaris; outline: as §1

Diffusion (Rattus norvegicus) [%] | half-life [1] [h] | half-life [2] [min] | half-life [3] [min] | SMILES
0.53 | 23.5 | 3 | 9.7 | CC(=O)OCOC(=O)N(CC(O)COc1nsnc1N1CCOCC1)C(C)(C)C (stereo not drawn)
18.14 |  |  |  | CC(C)(C)NC[C@H](O)COc1nsnc1N1CCOCC1 [TIMOLOL]
0.45 | 44.5 | 3 |  | CC(=O)OC(C)OC(=O)N(CC(O)COc1cccc2ccccc12)C(C)C (stereo not drawn)
0.35 |  |  |  | CC(=O)OC(C)OC(=O)N(CC(O)COc1cccc2[nH]ccc12)C(C)C (stereo not drawn)

More lines, now with the values behind:

SMILES | Diffusion (Rattus norvegicus) [%] | half-life [1] [h] | half-life [2] [min] | half-life [3] [min]
CC(=O)OC(C)OC(=O)N(CC(O)COc1ccc(CC(N)=O)cc1)C(C)C (stereo not drawn) | 0.49 |  |  | 
CC(C)NCC(O)COc1cccc2ccccc12 (stereo not drawn) [PROPRANOLOL] | 2.4 |  |  | 
CC(C)NCC(O)COc1cccc2[nH]ccc12 (stereo not drawn) [PINDOLOL] | 0.03 |  |  | 
CC(C)NCC(O)COc1ccc(CC(N)=O)cc1 (stereo not drawn) [ATENOLOL] | 0.13 |  |  | 
